Experimental data published in BindingDB's records for doi:10.1021/np070447m (2008).

Experiments:
[1] = biological target: T1, Serine/threonine-protein kinase PLK4 (Homo sapiens, UniProt O00444); experiment: Inhibition of recombinant SAK
T1 sequence (O00444 whole entry): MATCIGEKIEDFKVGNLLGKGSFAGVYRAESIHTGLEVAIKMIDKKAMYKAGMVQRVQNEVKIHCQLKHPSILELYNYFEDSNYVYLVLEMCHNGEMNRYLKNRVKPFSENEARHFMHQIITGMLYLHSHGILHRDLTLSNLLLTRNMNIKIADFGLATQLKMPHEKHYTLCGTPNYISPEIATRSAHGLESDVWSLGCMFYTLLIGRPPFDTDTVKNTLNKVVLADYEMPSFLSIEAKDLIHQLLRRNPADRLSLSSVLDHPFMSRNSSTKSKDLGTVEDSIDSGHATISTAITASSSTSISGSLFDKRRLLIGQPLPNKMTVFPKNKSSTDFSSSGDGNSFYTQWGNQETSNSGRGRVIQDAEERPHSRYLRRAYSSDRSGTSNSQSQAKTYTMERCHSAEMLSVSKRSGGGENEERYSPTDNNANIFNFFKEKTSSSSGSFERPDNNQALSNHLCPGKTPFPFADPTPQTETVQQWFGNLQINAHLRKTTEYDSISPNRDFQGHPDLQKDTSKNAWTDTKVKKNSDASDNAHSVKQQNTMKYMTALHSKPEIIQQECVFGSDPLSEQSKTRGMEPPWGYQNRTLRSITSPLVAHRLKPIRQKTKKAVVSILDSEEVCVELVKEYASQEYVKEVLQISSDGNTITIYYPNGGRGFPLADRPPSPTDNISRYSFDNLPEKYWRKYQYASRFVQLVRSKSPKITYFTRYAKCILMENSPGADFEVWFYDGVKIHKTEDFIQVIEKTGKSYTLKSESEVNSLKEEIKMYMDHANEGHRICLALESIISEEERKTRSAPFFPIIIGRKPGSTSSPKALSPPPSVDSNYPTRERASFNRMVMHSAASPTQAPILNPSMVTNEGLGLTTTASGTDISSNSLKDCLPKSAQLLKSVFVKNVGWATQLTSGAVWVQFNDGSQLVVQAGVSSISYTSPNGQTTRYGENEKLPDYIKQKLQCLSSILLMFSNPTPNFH

[2] = biological target: T2, Ephrin type-B receptor 4 (Homo sapiens, UniProt P54760); experiment: Inhibition of recombinant EPHB4
T2 sequence (P54760 whole entry): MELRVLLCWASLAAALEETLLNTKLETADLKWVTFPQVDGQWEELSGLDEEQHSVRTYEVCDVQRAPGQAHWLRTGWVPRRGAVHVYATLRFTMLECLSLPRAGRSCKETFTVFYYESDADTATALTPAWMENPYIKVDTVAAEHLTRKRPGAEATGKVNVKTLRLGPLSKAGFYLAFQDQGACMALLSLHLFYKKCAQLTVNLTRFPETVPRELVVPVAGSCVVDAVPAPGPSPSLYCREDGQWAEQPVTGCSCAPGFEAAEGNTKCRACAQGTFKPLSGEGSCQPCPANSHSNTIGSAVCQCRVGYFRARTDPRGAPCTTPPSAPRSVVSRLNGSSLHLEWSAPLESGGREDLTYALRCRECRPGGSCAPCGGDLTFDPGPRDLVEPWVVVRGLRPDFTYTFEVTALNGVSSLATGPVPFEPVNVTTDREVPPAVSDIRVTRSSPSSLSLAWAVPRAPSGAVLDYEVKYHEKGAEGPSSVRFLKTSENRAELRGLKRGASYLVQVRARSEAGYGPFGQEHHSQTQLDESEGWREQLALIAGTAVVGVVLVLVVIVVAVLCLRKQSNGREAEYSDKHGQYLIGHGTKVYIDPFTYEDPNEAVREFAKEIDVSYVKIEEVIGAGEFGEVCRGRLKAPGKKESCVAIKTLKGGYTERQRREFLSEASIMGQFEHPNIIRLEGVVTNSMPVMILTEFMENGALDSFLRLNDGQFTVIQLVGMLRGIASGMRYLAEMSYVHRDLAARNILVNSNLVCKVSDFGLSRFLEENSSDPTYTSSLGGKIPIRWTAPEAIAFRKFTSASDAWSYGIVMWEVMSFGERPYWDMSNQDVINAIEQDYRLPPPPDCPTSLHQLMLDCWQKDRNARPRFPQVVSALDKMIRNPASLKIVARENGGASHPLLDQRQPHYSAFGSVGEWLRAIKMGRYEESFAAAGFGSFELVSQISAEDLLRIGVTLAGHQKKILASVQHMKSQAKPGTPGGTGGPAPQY
Procedure, shortened: (§1)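 Purified recombinant kinase, 50 µL reaction. 1 µM [γ-33P]-ATP with substrate; compound added in 10% DMSO. Tested over several concentrations; IC50 in g/mL.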

[3] = biological target: Proto-oncogene tyrosine-protein kinase Src (Homo sapiens, UniProt P12931); experiment: Inhibition of recombinant SRC; procedure, shortened: as §1
[4] = biological target: Insulin receptor (Homo sapiens, UniProt P06213); experiment: Inhibition of recombinant INSR
[5] = biological target: Serine/threonine-protein kinase PLK1 (Homo sapiens, UniProt P53350); experiment: Inhibition of recombinant PLK1
[6] = biological target: Casein kinase II subunit alpha (Homo sapiens, UniProt P68400); experiment: Inhibition of recombinant CK2alpha1; procedure, shortened: as §1
[7] = biological target: Platelet-derived growth factor receptor beta (Homo sapiens, UniProt P09619); experiment: Inhibition of recombinant PDGFRbeta
[8] = biological target: Aurora kinase B (Homo sapiens, UniProt Q96GD4); experiment: Inhibition of recombinant Aurora B; procedure, shortened: as §1
[9] = biological target: Cyclin-dependent kinase 4/G1/S-specific cyclin-D1 (Homo sapiens, UniProt P11802); experiment: Inhibition of recombinant CDK4/CycD1
Sequence of Cyclin-dependent kinase 4/G1/S-specific cyclin-D1 (P11802 whole entry): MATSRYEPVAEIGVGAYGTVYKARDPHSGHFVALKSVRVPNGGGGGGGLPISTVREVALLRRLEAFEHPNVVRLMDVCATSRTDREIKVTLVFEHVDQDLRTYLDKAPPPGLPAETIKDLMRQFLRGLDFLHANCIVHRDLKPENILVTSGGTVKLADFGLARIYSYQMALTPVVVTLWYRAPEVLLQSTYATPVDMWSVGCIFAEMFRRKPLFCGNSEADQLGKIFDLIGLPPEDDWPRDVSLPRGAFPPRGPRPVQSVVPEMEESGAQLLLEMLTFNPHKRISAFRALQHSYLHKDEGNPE
Sequence of Cyclin-dependent kinase 4/G1/S-specific cyclin-D1 (P24385 whole entry, further chain): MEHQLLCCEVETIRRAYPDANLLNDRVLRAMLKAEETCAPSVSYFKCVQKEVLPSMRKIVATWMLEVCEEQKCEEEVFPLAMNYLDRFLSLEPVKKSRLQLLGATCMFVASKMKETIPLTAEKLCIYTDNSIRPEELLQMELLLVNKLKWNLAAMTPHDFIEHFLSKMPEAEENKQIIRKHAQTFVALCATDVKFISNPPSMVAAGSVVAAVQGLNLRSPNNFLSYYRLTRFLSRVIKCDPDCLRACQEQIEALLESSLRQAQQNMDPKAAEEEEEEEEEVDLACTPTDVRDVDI

Sequence of Serine/threonine-protein kinase PLK1 (P53350 whole entry): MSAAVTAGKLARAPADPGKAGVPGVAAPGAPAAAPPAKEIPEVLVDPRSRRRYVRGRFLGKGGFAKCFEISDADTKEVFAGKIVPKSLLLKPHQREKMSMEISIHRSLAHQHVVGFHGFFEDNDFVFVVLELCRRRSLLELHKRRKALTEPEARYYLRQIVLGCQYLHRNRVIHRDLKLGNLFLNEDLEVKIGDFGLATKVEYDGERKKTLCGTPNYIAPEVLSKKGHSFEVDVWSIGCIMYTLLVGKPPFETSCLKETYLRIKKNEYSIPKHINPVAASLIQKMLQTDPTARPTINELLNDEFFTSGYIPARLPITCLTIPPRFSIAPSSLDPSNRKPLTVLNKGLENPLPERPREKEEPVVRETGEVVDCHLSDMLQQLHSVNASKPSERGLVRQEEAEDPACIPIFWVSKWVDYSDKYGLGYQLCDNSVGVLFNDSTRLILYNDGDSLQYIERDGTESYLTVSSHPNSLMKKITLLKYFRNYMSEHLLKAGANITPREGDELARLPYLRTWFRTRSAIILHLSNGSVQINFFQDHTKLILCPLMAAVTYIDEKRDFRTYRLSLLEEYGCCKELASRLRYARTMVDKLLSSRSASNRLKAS
Sequence of Proto-oncogene tyrosine-protein kinase Src (P12931 2-536 limits assumed): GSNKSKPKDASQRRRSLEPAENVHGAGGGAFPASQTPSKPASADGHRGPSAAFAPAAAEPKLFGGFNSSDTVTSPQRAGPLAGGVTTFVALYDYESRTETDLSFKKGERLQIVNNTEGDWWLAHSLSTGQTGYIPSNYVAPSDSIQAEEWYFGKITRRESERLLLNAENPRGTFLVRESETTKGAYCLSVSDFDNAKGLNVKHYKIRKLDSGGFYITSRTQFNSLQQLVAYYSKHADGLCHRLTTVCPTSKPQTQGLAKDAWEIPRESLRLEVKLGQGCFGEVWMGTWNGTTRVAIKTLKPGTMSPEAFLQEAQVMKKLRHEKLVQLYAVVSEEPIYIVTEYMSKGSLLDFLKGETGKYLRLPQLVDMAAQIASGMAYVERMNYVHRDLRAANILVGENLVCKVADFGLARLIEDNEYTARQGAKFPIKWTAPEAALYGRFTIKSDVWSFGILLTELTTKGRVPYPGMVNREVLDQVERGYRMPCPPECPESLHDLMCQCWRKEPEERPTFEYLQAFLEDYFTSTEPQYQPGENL
Sequence of Casein kinase II subunit alpha (P68400 whole entry): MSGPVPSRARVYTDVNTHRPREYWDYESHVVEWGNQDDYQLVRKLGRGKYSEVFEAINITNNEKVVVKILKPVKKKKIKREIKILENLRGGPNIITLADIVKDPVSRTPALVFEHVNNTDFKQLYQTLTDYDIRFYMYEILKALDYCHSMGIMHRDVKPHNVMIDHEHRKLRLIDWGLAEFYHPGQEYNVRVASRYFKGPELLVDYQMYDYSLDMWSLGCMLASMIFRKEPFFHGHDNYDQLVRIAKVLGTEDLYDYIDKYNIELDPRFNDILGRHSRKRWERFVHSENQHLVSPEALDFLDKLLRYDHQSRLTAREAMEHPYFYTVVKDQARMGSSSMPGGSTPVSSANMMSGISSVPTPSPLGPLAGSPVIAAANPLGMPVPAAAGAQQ
Sequence of Aurora kinase B (Q96GD4 whole entry): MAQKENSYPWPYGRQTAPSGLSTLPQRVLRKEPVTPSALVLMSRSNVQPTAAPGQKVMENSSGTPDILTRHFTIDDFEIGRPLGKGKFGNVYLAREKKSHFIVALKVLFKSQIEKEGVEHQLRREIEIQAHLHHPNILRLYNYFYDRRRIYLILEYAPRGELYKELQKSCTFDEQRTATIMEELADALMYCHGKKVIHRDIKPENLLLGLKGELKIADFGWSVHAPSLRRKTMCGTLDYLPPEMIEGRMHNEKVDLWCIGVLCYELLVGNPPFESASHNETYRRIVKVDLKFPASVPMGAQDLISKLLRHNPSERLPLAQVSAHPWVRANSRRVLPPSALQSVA
Sequence of Insulin receptor (P06213 28-758 limits assumed): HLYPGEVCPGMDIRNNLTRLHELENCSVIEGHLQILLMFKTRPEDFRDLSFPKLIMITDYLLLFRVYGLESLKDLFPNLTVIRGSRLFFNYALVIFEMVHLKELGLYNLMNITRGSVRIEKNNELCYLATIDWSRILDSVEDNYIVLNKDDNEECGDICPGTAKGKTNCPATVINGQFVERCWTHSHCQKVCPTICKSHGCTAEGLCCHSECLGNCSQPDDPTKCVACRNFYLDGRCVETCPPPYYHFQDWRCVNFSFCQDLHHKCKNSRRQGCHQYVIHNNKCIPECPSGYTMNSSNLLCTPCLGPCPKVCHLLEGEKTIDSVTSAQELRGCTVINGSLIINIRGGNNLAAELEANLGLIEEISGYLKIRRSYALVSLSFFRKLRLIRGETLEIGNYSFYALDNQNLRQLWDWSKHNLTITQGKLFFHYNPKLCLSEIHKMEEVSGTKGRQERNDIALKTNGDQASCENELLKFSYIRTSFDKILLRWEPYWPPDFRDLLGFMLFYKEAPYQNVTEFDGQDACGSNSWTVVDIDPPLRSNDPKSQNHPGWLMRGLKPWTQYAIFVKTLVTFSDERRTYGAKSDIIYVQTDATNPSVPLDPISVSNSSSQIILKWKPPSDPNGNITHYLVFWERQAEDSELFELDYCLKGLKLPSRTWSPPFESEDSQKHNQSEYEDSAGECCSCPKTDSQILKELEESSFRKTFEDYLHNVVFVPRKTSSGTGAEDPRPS
Sequence of Insulin receptor (P06213 763-1382 limits assumed): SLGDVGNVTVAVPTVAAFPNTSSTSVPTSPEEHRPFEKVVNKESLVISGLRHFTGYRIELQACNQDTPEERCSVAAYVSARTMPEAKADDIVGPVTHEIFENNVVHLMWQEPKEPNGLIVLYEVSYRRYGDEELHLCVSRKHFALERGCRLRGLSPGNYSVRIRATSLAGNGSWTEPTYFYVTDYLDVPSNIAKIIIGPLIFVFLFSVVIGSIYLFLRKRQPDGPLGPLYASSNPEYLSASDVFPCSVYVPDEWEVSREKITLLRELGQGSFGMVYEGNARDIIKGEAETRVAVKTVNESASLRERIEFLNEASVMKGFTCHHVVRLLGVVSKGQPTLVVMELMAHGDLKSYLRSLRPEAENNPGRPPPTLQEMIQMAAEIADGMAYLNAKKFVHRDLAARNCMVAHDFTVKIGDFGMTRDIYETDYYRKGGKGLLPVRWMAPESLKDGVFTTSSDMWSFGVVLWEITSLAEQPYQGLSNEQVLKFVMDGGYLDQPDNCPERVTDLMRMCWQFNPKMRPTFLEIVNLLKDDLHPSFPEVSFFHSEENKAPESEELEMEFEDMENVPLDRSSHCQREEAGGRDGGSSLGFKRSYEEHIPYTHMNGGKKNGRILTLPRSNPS
Sequence of Platelet-derived growth factor receptor beta (P09619 whole entry): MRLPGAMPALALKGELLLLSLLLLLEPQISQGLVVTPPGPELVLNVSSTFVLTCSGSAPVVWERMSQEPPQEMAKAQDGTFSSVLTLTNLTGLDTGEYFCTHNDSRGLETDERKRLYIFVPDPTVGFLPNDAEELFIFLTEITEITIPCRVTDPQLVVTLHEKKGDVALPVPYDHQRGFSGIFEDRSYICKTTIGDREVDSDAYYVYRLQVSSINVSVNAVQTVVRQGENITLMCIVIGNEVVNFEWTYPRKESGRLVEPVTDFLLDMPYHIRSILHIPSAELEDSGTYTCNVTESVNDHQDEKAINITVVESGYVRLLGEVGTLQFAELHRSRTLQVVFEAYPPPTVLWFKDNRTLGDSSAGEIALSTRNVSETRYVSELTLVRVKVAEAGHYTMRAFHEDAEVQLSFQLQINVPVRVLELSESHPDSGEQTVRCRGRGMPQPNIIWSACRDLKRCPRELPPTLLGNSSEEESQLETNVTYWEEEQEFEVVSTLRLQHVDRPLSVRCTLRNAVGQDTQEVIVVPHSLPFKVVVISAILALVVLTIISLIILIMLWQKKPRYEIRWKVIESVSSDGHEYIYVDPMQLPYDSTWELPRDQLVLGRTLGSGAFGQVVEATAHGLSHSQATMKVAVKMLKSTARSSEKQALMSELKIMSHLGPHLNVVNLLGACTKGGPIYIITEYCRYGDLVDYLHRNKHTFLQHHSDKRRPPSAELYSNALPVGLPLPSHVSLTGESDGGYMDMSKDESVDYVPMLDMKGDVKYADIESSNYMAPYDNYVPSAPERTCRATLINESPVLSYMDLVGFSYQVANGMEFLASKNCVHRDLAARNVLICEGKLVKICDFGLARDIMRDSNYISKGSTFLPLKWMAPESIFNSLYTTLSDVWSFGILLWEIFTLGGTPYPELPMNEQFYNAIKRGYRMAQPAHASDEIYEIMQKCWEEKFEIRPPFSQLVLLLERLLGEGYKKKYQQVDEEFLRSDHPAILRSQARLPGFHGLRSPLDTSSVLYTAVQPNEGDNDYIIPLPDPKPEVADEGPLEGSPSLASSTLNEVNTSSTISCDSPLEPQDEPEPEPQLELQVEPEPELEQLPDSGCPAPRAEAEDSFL

Compound | IC50 [1] | IC50 [2] | IC50 [3] | IC50 [4] | IC50 [5] | IC50 [6] | IC50 [7] | IC50 [8] | IC50 [9]
COc1cc(O)c2c(c1)-c1cc(O)c(O)cc1COC2=O [Alterlactone] | > 34.6 µM | > 34.6 µM | > 34.6 µM | > 34.6 µM | > 34.6 µM | > 34.6 µM | > 34.6 µM | > 34.6 µM | > 34.6 µM
COc1cc(O)c2c(c1)C1(OC2=O)C(=O)C(=O)CC1C (stereo unspecified) [TALAROFLAVONE] | > 36.2 µM | > 36.2 µM | > 36.2 µM |  | > 36.2 µM | > 36.2 µM |  | > 36.2 µM | > 36.2 µM
